From ChEMBL document CHEMBL1828509, “Synthesis, pharmacological evaluation and docking studies of coumarin derivatives” (2011)

How the values were obtained:
Type in all cases: functional
Bacillus subtilis [1] = assay: Antimicrobial activity against Bacillus subtilis MTCC 1789 at 10 ug/ml; settings: read-out: IZ
Aspergillus niger [2] = assay: Antifungal activity against Aspergillus niger MTCC 282 at 10 ug/ml; settings: read-out: IZ
Mus musculus = assay: Analgesic activity in mouse assessed as inhibition of acetic acid-induced writhing administered 30 mins before acetic acid challenge measured after 30 mins relative to control; design: concentration or dose not given beside the values
How it was run: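 Groups of six mice (20–30 g, both sexes, pregnant females excluded) dosed with test compound; 30 min later 0.25 ml/mouse of 0.5% acetic acid given i.p. Writhes counted over the next 30 min. Mean writhes per group ± SE; percent decrease versus untreated control mice.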

Rattus norvegicus [3] = assay: Antiinflammatory activity in Wistar albino rat assessed as inhibition of carrageenan-induced paw edema at 20 mg/kg, po administered 30 mins before carrageenan challenge measured after 2 hrs by plethysmograph
How it was run: (§1)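 Male Wistar albino rats (150–200 g), six per group, dosed orally with 20 mg/kg suspension; control got 0.1 ml of 1% gum acacia suspension orally. After 30 min, 0.1 ml of 1% carrageenan in normal saline injected sub-plantar into the right hind paw. Paw volume measured by plethysmograph at 0, 1, 2, 3 and 4 h; percent edema inhibition versus control at matching time.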

Candida albicans [4] = assay: Antifungal activity against Candida albicans MTCC 183 at 50 ug/ml; settings: read-out: IZ
Rattus norvegicus [5] = assay: Antiinflammatory activity in Wistar albino rat assessed as inhibition of carrageenan-induced paw edema at 20 mg/kg, po administered 30 mins before carrageenan challenge measured after 1 hr by plethysmograph; how it was run: as §1
Aspergillus niger [6] = assay: Antifungal activity against Aspergillus niger MTCC 282 at 50 ug/ml; settings: read-out: IZ
Escherichia coli [7] = assay: Antimicrobial activity against Escherichia coli MTCC 4315 at 50 ug/ml; settings: read-out: IZ
Rattus norvegicus [8] = assay: Antiinflammatory activity in Wistar albino rat assessed as inhibition of carrageenan-induced paw edema at 20 mg/kg, po administered 30 mins before carrageenan challenge measured after 4 hrs by plethysmograph; how it was run: as §1
Rattus norvegicus [9] = assay: Antiinflammatory activity in Wistar albino rat assessed as inhibition of carrageenan-induced paw edema at 20 mg/kg, po administered 30 mins before carrageenan challenge measured after 3 hrs by plethysmograph; how it was run: as §1
Bacillus subtilis [10] = assay: Antimicrobial activity against Bacillus subtilis MTCC 1789 at 25 ug/ml; settings: read-out: IZ
Escherichia coli [11] = assay: Antimicrobial activity against Escherichia coli MTCC 4315 at 10 ug/ml; settings: read-out: IZ
Escherichia coli [12] = assay: Antimicrobial activity against Escherichia coli MTCC 4315 at 25 ug/ml; settings: read-out: IZ
Candida albicans [13] = assay: Antifungal activity against Candida albicans MTCC 183 at 10 ug/ml; settings: read-out: IZ
Bacillus subtilis [14] = assay: Antimicrobial activity against Bacillus subtilis MTCC 1789 at 50 ug/ml; settings: read-out: IZ
Aspergillus niger [15] = assay: Antifungal activity against Aspergillus niger MTCC 282 at 25 ug/ml; settings: read-out: IZ
Candida albicans [16] = assay: Antifungal activity against Candida albicans MTCC 183 at 25 ug/ml; settings: read-out: IZ

SMILES	zone of inhibition at 10 µg/mL (Bacillus subtilis [1])	zone of inhibition at 10 µg/mL (Aspergillus niger [2])	Activity (Mus musculus)	inhibition in vivo at 20 mg/kg (Rattus norvegicus [3])	zone of inhibition at 50 µg/mL (Candida albicans [4])	inhibition in vivo at 20 mg/kg (Rattus norvegicus [5])	zone of inhibition at 50 µg/mL (Aspergillus niger [6])	zone of inhibition at 50 µg/mL (Escherichia coli [7])	inhibition in vivo at 20 mg/kg (Rattus norvegicus [8])	inhibition in vivo at 20 mg/kg (Rattus norvegicus [9])	zone of inhibition at 25 µg/mL (Bacillus subtilis [10])	zone of inhibition at 10 µg/mL (Escherichia coli [11])	zone of inhibition at 25 µg/mL (Escherichia coli [12])	zone of inhibition at 10 µg/mL (Candida albicans [13])	zone of inhibition at 50 µg/mL (Bacillus subtilis [14])	zone of inhibition at 25 µg/mL (Aspergillus niger [15])	zone of inhibition at 25 µg/mL (Candida albicans [16])
COc1ccccc1NCC(=O)Oc1ccc2c(C)cc(=O)oc2c1	10.2 mm	10.4 mm	28%	15.3%	12.4 mm	10.7%	12.4 mm	10.2 mm	19.4%	26.6%	11.4 mm	–	–	–	–	–	–
Cc1cc(=O)oc2cc(OC(=O)CNc3cccc([N+](=O)[O-])c3)ccc12	–	–	13%	30.7%	–	28.5%	11.4 mm	11.1 mm	32.2%	34%	11.2 mm	10.3 mm	11.3 mm	10.5 mm	13.4 mm	10.5 mm	–
Cc1cc(=O)oc2cc(OC(=O)CNc3nccs3)ccc12	10.4 mm	13.4 mm	45%	37.1%	12.4 mm	39.2%	16.5 mm	18.4 mm	32.3%	47.8%	14.4 mm	–	10.2 mm	10.1 mm	16.9 mm	15.4 mm	–
COc1ccc2c(c1)c(CC(=O)O)c(C)n2C(=O)c1ccc(Cl)cc1 [INDOMETHACIN]	–	–	56%	67.9%	–	53.5%	–	–	57.6%	68.8%	–	–	–	–	–	–	–
Cc1cc(=O)oc2cc(OC(=O)CNc3ccc(Cl)cc3)ccc12	–	–	11%	23%	13.4 mm	10.7%	12.1 mm	12.6 mm	16.1%	15.9%	–	–	10.8 mm	10.6 mm	12.3 mm	10.2 mm	12.2 mm
Cc1cccc(NCC(=O)Oc2ccc3c(C)cc(=O)oc3c2)c1	10.5 mm	–	13%	15.3%	14.4 mm	12.5%	13.4 mm	16.9 mm	23.7%	15.9%	12.4 mm	11 mm	14 mm	11.4 mm	13.6 mm	12.2 mm	13.4 mm
NCC[C@H](O)C(=O)N[C@@H]1C[C@H](N)[C@@H](O[C@H]2O[C@H](CN)[C@@H](O)[C@H](O)[C@H]2O)[C@H](O)[C@H]1O[C@H]1O[C@H](CO)[C@@H](O)[C@H](N)[C@H]1O [AMIKACIN]	–	–	–	–	–	–	–	20 mm	–	–	–	14 mm	16.2 mm	–	–	–	–
Cc1cc(=O)oc2cc(OC(=O)CNc3ccccc3Cl)ccc12	–	–	21%	11.5%	10.4 mm	21.4%	12.4 mm	12.6 mm	23.7%	12.8%	–	–	10.8 mm	–	–	10.2 mm	–
Cc1cc(=O)oc2cc(OC(=O)CNc3nc4ccccc4s3)ccc12	10.4 mm	–	35%	35.9%	–	30.3%	12.4 mm	14.5 mm	40.6%	40.4%	–	–	–	13.4 mm	18.1 mm	–	12.2 mm
